From ChEMBL document CHEMBL4373710, “DNA Structural Alteration Leading to Antibacterial Properties of 6-Nitroquinoxaline Derivatives” (J Med Chem, 2019)
≈ marks a conversion by molar mass, not a printed value. Calls of active or inactive are those of the source. The calls are words filed in the database; no cut-off is given here.

Assays:
Pseudomonas aeruginosa = assay: Antibacterial activity against Pseudomonas aeruginosa MTCC1688 by broth microdilution assay; format: functional
How it was run: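 Broth microdilution per CLSI; 5×10^5 cfu/mL bacteria in LB broth; compounds from DMSO stocks, final DMSO under 0.6%, with DMSO control. Plates incubated at the strain's recommended growth temperature and time; growth read as OD600.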

HEK293 = assay: Induction of morphological changes in HEK293 cells at 5 uM by propidium iodide staining based assay; format: cell-based; conditions: human, hek293, 5 µM
[1] = Binding affinity to pCDNA 3.1 (unknown origin) assessed as DNA unwinding effect at 2:1 to 4:1 compound to DNA ratio measured after 16 hrs by EtBr staining agarose gel shift assay
How it was run: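 pcDNA3.1 plasmid was grown in E. coli DH5α and used at 40 µM in 50 mM NaP, pH 7, with 10 mM NaCl. Mixed with compound at set [compound]:[DNA bp] ratios and held 16 h at 37 °C. Run on 1% agarose at 50 V for about 3 h, then stained with EtBr (1 µg/mL) for 5 min.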

Calf thymus DNA [2] = assay: Binding affinity to calf thymus DNA assessed as change in B-DNA structure at 265 nm by circular dichroism method; format: nucleic-acid assay; conditions: Bos taurus
[3] = tested on: Poly(dG-dC)oligonucleotide; assay: Binding affinity to poly(dG-dC) DNA (unknown origin) assessed as appearance of induced CD by circular dichroism method; format: nucleic-acid assay
How it was run: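 Poly(dA-dT)·poly(dA-dT) or poly(dG-dC)·poly(dG-dC) held at 10 µM. Titrated with compound from 20 to 60 µM and followed by circular dichroism for change in the B-DNA band and appearance of induced CD.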

DNA [4] = assay: Binding affinity to DNA isolated from HEK293 cells assessed as change in B-DNA structure at 15 to 180 uM by circular dichroism method; format: ADME, cell-free; conditions: human, hek293, 180 µM
DNA [5] = assay: Inhibition of ethidium bromide binding to Staphylococcus aureus DNA by fluorescence assay; format: nucleic-acid assay
How it was run: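 Fluorescence intercalator displacement: S. aureus genomic DNA 10 µM plus EtBr 5 µM in 10 mM NaP pH 7, 10 mM NaCl, 1% DMSO, at 25 and 37 °C; titrated with 2.5–100 µM compound. Excitation 480 nm, emission 520–700 nm, inner-filter corrected, triplicates; Stern–Volmer analysis, F0/F = 1 + Ksv[Q].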

Calf thymus DNA [6] = assay: Binding affinity to calf thymus DNA by isothermal titration calorimetric analysis; format: nucleic-acid assay; conditions: Bos taurus
Staphylococcus aureus [7] = assay: Induction of DNA fragmentation in Staphylococcus aureus at 3.5 uM by EtBr staining based confocal laser scanning fluorescence microscopic analysis; format: functional, organism-based
Staphylococcus aureus [8] = assay: Induction of morphological changes in Staphylococcus aureus assessed as change in microbe length at 3.5 uM by atomic force microscopic analysis (reference value: 1.37 +/- 0.09 micrometer); format: functional
Staphylococcus aureus [9] = assay: Induction of morphological changes in Staphylococcus aureus assessed as unchanged population at 3.5 uM measured after 2 hrs by flow cytometric analysis (reference value: 90.4%); format: functional
Staphylococcus aureus [10] = assay: Induction of morphological changes in Staphylococcus aureus assessed as unchanged population at 7.5 uM measured after 2 hrs by flow cytometric analysis (reference value: 90.4%); format: functional

MIC (Pseudomonas aeruginosa): 6.73 µg/mL (≈ 15 µM)
Activity [1]: Active
Activity (Calf thymus DNA [2]): Dose-dependent effect
Activity [3]: Dose-dependent effect
Activity (DNA [4]): Active
inhibition (DNA [5]): Dose-dependent effect
Ka (Calf thymus DNA [6]): 2.27 ×10⁴ /M
Structure (SMILES): CN(C)CCCNc1nc2cc([N+](=O)[O-])ccc2nc1NCc1ccc(C(F)(F)F)cc1
Activity (HEK293): Non-Toxic
Activity (Staphylococcus aureus [7]): Active
Activity (Staphylococcus aureus [8]): 2.3 um
Activity (Staphylococcus aureus [9]): 86.3%
Activity (Staphylococcus aureus [10]): 81%
